# Mdm2 MdmX PPI – inhibitors of human Mdm2/MdmX interaction. SaOS-2 split-luciferase Mdm2/MdmX complementation, luminescence. inhibition, % at 8 µM. O15151+Q00987. 3% of 330,000 active;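 active means inhibition of at least 50% at 8 µM in the primary screen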
# Target sequence (O15151 whole entry, looked up): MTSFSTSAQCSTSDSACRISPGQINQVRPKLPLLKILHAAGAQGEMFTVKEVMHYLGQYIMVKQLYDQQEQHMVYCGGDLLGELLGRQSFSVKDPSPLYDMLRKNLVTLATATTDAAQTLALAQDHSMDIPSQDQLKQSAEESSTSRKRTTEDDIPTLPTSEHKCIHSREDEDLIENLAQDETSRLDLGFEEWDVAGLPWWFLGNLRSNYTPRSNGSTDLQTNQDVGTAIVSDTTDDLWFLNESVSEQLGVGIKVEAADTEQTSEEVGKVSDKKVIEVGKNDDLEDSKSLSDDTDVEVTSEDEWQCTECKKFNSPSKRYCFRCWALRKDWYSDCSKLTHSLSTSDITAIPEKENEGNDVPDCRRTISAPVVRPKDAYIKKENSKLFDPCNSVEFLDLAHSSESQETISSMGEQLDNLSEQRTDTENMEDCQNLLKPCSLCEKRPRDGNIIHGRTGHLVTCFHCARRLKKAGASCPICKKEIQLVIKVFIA
# Target sequence (Q00987 whole entry, looked up): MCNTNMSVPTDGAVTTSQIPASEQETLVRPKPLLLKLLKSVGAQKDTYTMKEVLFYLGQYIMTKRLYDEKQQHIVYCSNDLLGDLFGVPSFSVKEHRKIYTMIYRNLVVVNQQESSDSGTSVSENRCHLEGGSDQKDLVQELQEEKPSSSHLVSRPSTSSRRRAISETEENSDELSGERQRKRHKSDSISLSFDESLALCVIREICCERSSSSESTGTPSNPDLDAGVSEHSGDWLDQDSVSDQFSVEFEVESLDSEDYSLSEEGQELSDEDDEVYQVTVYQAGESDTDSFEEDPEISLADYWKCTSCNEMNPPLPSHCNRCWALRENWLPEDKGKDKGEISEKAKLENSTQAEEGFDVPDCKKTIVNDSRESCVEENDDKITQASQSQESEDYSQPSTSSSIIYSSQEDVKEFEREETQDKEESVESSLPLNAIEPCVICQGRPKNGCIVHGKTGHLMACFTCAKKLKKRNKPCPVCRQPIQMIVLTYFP
# Beta2AR agonist – agonists of human beta-2 adrenergic receptor inducing internalization | P07550 | Am2.2-beta2AR cells, FAP receptor internalization, flow cytometry | response, % (test concentration not listed) | 0.43% of 340,000 active | AID 504454;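 active means response above a set limit, near 3 SD of response in nonfluorescent compounds, cut at about 42% in these data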
# CHOP UPR activ – activators of apoptotic arm of unfolded protein response (CHOP) | CHO-CHOP luciferase reporter, UPR activation, luminescence; percent of tunicamycin response over DMSO baseline | activation, % at 10 µM | 0.34% of 330,000 active;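 active means at 10 µM dose, activation of 40% or more, normalized to positive control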
#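 Assay system: CHO-CHOP cells, stable luciferase reporter of PERK-eIF2a-CHOP signalling / Buffer or medium: F12 plus 10% serum / Compound dosing: one dose, 10 µM in 0.5% DMSO / Times: 6 h compound treatment, 37 °C / Technique: luciferase luminescence / Read-out: % reporter activation, DMSO baseline versus tunicamycin full activation / Benchmarks: tunicamycin and DMSO controls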
# Mdm2 ligase inh – Mdm2 E3 ligase (human) inhibition | signal enhancement, % at 5 µM | Q00987 | 0.11% of 210,000 active | AID 1230 | cell-based MDM2 ubiquitination luciferase reporter, 2 h; 0 = plate control, 100 = twice control, blank-subtracted;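 active means signal enhancement of 30% or more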;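 further: luminescence tracks abundance of the self-degrading MDM2-luciferase fusion protein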
#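 Assay system: stable mammalian line carrying autodegrading MDM2–luciferase fusion reporter; Input: 2000 cells in each well; Compound dosing: single-point 5 µM; Schedule: 2 h compound exposure at 37 °C; Signal: SteadyLite luciferase luminescence after 15 min room-temperature reagent incubation; Evaluation: % luminescence enhancement versus blank-corrected plate control mean; Benchmarks: plate controls and plate blanks.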
# XBP1 UPR activ – activators of adaptive arm of unfolded protein response (XBP1); CHO-XBP1 luciferase reporter, IRE1-XBP1 UPR activation, luminescence; percent of tunicamycin response, DMSO as zero; activation, % at 20 µM; 0.33% of 330,000 active;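 active means versus positive control, 20 µM dose yields 30% or more activation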
#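 Material: CHO-XBP1 cells stably carrying IRE1-XBP1-driven luciferase reporter / Amount: 1000 cells per well / Compound: 20 µM, 1% DMSO / Times: 6 h treatment, 37 °C / Detection: luciferase luminescence / Measure: % activation of reporter signal versus tunicamycin and DMSO controls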
# Dynein transport – blocks dynein driven cargo transport along microtubules; 3617.4 mouse cells, GR-EGFP nuclear translocation imaging; test concentration mostly 20 µM; stimulated with dexamethasone, 1 µM; hits give low values; z-score, hits read low; 0.47% of 220,000 active;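 active means plate z-score of nuclear minus cytoplasmic receptor signal below a set negative limit, without overly bright fluorescence or cell loss, cut at about -3.5 in these data, passing the limit was not always enough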;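 further: z-score of nuclear minus cytoplasmic ring GR-EGFP intensity difference per well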
#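 Also added: dexamethasone, 1.0 µM final. Medium: tet-free, stripped-serum medium. Detection: fixed, Hoechst-stained cells imaged at 10x for EGFP. Read-out: nuclear-to-cytoplasmic GR-EGFP distribution per well. Times: induction 48 h, compound 1 h, agonist 30 min.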
# XBP1 UPR conf – adaptive UPR (XBP1) activation, confirmed; shares compounds with XBP1 UPR activ; CHO-XBP1 IRE1-XBP1 luciferase reporter, luminescence; activation, % at 20 µM; 63% of 1,000 active; AID 485299;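 active means reporter signal at least 30% of the positive control's activation in two or more of four replicate wells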
# Mdm2 MdmX conf – human Mdm2/MdmX binding inhibition, confirmed. shares compounds with Mdm2 MdmX PPI. luminescent assay. inhibition, % at 8 µM. 55% of 10,000 active; in the data active means inhibition above about 40%
# Full FLuc ctr – full-length luciferase inhibition in Mdm2/MdmX counter-screen; inhibition, % at 8 µM; 77% of 6,200 active; SaOS-2 full-length luciferase counterscreen, luminescence; shares compounds with Mdm2 MdmX PPI;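 active means mean inhibition at 8 µM reaching about 37%, which flags the compound as non-specific, limit read from the data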;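 further: p53-null SaOS-2 cells with luciferase driven by a doxycycline-inducible promoter; compound on cells about two nights before reading with doxycycline added after day one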
# A number is an active result; - = inactive; . = no result shown. Sampled rows, rich in hits. Any-hit rate of the full collection: about 3.7%.
SMILES,Mdm2 MdmX PPI,Beta2AR agonist,CHOP UPR activ,Mdm2 ligase inh,XBP1 UPR activ,Dynein transport,XBP1 UPR conf,Mdm2 MdmX conf,others
Cc1cc(N2O[C@]34C=C[C@]25C[C@@H](O)CC[C@]5(C)C3CC[C@]2(C)[C@@H]([C@H](C)/C=C/[C@H](C)C(C)C)CC[C@H]24)no1 (stereo partly specified),90.7,-,-,.,40.5,.,-,-,
CCOC(=O)C1=C(C)n2c(s/c(=C/c3cccc([N+](=O)[O-])c3)c2=O)=NC1c1ccc(O)c(OC)c1 (stereo unspecified),81.8,-,-,-,44.6,-,86.5,76.5,Full FLuc ctr=-
O=C(Nc1ccc2c(c1)OCO2)c1cc(-c2ccc(O)cc2)on1,83.7,-,-,.,35.6,.,-,-,
Cc1ccc(S(=O)(=O)N2[C@@H](c3cccc(Cl)c3)C(C(=O)O)=CC[C@H]2c2ccc3c(c2)OCO3)cc1,-,-,-,.,-,.,.,.,
CCC(=O)Nc1ccc(-c2cc(-c3ccccc3)nc(-c3ccc(NC(=O)CC)cc3)n2)cc1,84.5,-,-,-,82.0,-,92.5,-,Full FLuc ctr=63.9
CCOc1cc(CNC(C)(C)CO)cc(Br)c1OCc1ccc(Cl)cc1Cl,96.0,-,-,-,83.0,-,100.3,49.5,Full FLuc ctr=36.9
CC(CCc1ccccc1)NC(=O)C(Cc1ccccc1)NC(N)=O (stereo unspecified),-,-,-,.,-,.,.,.,
C=CCc1cc(Cl)ccc1OCCCNCCO,-,-,-,-,-,-,.,.,
CS(=O)(=O)N(CC(=O)N1CCCC1)Cc1ccc(Cl)c(Cl)c1,-,-,-,.,-,.,.,.,
CC(C)Oc1ccc(C(=O)NCCCNC(=O)c2ccccn2)cc1,-,-,-,.,-,.,.,.,
Cc1cc(C)c(S(=O)(=O)Nc2ccc3c4c(cccc24)CC3)c(C)c1,75.0,-,-,-,30.2,-,-,63.1,Full FLuc ctr=107.0
COc1ccc(S(=O)(=O)NNC(=O)Cc2csc(C)n2)cc1[N+](=O)[O-],-,-,-,.,-,.,.,.,
CC(=O)NC(C)c1cc(Cl)c2cccnc2c1O (stereo unspecified),-,-,-,.,-,.,.,.,
Cc1nc(SCC(=O)NC2(C#N)CCCC2)n(CC(C)C)c1C,-,-,-,.,-,.,.,.,
Cc1ccc(-c2ccc(OC(=O)c3ccc(=O)[nH]c3)c(C)c2)cc1,-,-,-,.,-,.,.,.,
CCC1CCC/C1=N\NC(=O)c1ccccc1C (stereo unspecified),-,-,-,.,-,.,.,.,
COc1ccc(OC)c(CNC(=O)c2nn(C)c3c2CS(=O)(=O)c2ccccc2-3)c1,-,-,-,.,-,.,.,.,
CC(=O)Nc1ccc(-c2cc(-c3ccc(NC(C)=O)cc3)nc(-c3ccccc3)n2)cc1,58.5,-,-,-,45.8,-,-,-,
C=CCOc1ccccc1/C=N/NC(=O)c1ccc(Cl)cc1Cl,-,-,-,-,-,-,.,.,
N#C/C(=C\Nc1ccc2cn[nH]c2c1)c1nc(-c2ccc(Cl)cc2)cs1,50.4,-,-,-,101.1,-,72.0,-,
Cc1cccc(NC(=O)c2nc[nH]c2C(=O)Nc2ccccc2[N+](=O)[O-])c1,51.4,-,-,-,30.3,-,42.2,-,
Cc1ccc(-c2nn(CC(=O)NCc3cc(-c4nn(C)c(=O)c5ccccc45)ccc3C)c(=O)c3ccccc23)cc1,96.9,-,-,-,81.1,-,61.0,-,
CC1CCc2c(sc(NC(=O)CCc3nc4ccccc4c(=O)[nH]3)c2C#N)C1 (stereo unspecified),72.5,-,-,.,168.7,.,198.4,71.2,Full FLuc ctr=59.8
CN(C)c1ccc(/C=N/NC(=O)c2ccc(NC(=O)c3ccccc3)cc2)cc1,56.8,-,-,-,189.1,-,82.8,-,
Cc1oc(-c2ccccc2Cl)nc1CS(=O)CC(=O)NCCCN1CC(C)CC(C)C1 (stereo unspecified),-,-,-,.,-,.,.,.,
SMILES,Mdm2 MdmX PPI,Beta2AR agonist,CHOP UPR activ,Mdm2 ligase inh,XBP1 UPR activ,Dynein transport,XBP1 UPR conf,Mdm2 MdmX conf,others
CCCSc1ccc([C@@H]2[C@H]3C(=O)N(CC)C(=O)[C@H]3[C@]3(C(=O)OC)CCCCN23)cc1,-,-,-,.,-,.,.,.,
O=C(OCC(=O)N1CCN(C(=O)c2ccco2)CC1)c1ccccc1NCCO,-,-,-,.,-,.,.,.,
CC1CCN(c2nc(-c3cccnc3)nc3scc(-c4ccccc4)c23)CC1,-,-,-,.,-,-,.,.,
C[C@H]1[C@H](C)CC[C@]2(C(=O)O)CC[C@]3(C)C(=CC[C@@H]4[C@@]5(C)CC[C@H](O)C(C)(C)[C@@H]5CC[C@]43C)[C@H]12,78.3,-,-,-,39.0,-,-,-,
CCOC(=O)c1nnc(-c2ccc(C)cc2)nc1Sc1ccccc1Cl,54.0,-,-,.,33.0,-,47.9,-,
Cc1nn(-c2ccccc2)c(C)c1-c1nnc(C(F)(F)F)o1,-,-,-,.,-,.,.,.,
CSC1=NC(C)(C)C=C(/C=C/c2ccc(Cl)cc2)N1,53.7,83.7,-,-,34.6,-,45.4,-,
C[C@H]1[C@H](C)CC[C@]2(C(=O)O)CC[C@]3(C)C(=CC[C@@H]4[C@@]5(C)C[C@@H](O)[C@H](O)C(C)(C)[C@@H]5CC[C@]43C)[C@H]12,67.5,-,-,.,103.3,-,123.7,-,
CCc1ccc(OCCNc2cc(N3CCNC(C)C3)ccc2[N+](=O)[O-])cc1 (stereo unspecified),95.2,-,-,.,56.3,.,68.3,-,Full FLuc ctr=75.5
CCn1nc(C)c(CN2CCCC(CNS(=O)(=O)c3ccc(OC)cc3)C2)c1C (stereo unspecified),-,-,-,.,-,.,.,.,
CC(C)C[C@H](NC(=O)c1nc[nH]c1C(=O)N[C@@H](CC(C)C)C(=O)OC(C)(C)C)C(=O)OC(C)(C)C,80.1,-,-,-,44.9,-,-,-,
COc1cc(/C=C/c2ccc3cccc(O)c3n2)ccc1O,100,-,-,.,60,.,36,-,
Nc1nc(-c2cc(O)ccc2[N+](=O)[O-])cc(-c2ccccc2)c1[N+](=O)[O-],64.7,-,-,.,310.7,.,214.1,57.1,Full FLuc ctr=54.0

# Assay outcomes (PubChem)
